From ChEMBL document CHEMBL3400013, “Synthesis and biological activity evaluation of hydrazone derivatives based on a Tröger's base skeleton” (Bioorg Med Chem, 2015)
Calls of active or inactive are those of the source. The calls are words filed in the database; no cut-off is given here.

Key:
[1] = test system: Nucleic Acid; experiment: Binding affinity to DNA (unknown origin) assessed as DNA intercalation by UV-visible spectrophotometry in presence of Fe3+; type: nucleic-acid assay
[2] = Metal chelating activity of the compound assessed as formation of Co2+ complex by UV-vis spectrometry; type: physicochemical
[3] = Metal chelating activity of the compound assessed as formation of Ni2+ complex by UV-vis spectrometry; type: physicochemical
[4] = test system: Escherichia coli; experiment: Antimicrobial activity against multidrug-resistant Escherichia coli C/16702 up to 200 uM after 24 to 48 hrs by broth microdilution method; type: functional, organism-based
[5] = test system: MRC5; experiment: Selectivity index, ratio of IC50 for human MRC5 cells to IC50 for human K562-TAX cells; type: functional
[6] = test system: BJ; experiment: Selectivity index, ratio of IC50 for human BJ cells to IC50 for human p53-/- HCT116 cells; type: functional
[7] = test system: Candida parapsilosis; experiment: Antifungal activity against Candida parapsilosis up to 200 uM after 24 to 48 hrs by broth microdilution method; type: functional, organism-based
[8] = Metal chelating activity of the compound assessed as formation of Ca2+ complex by UV-vis spectrometry; type: physicochemical
[9] = test system: Pseudomonas aeruginosa; experiment: Antimicrobial activity against multidrug-resistant Pseudomonas aeruginosa A/16575 up to 200 uM after 24 to 48 hrs by broth microdilution method; type: functional, organism-based
[10] = Metal chelating activity of the compound assessed as formation of Zn2+ complex by UV-vis spectrometry; type: physicochemical
[11] = test system: HCT-116; experiment: Selectivity index, ratio of IC50 for human MRC5 cells to IC50 for human HCT116 cells; type: functional
[12] = test system: Nucleic Acid; experiment: Binding affinity to DNA (unknown origin) assessed as DNA intercalation by UV-visible spectrophotometry in presence of Ni2+; type: nucleic-acid assay
[13] = test system: BJ; experiment: Cytostatic activity against human BJ cells after 72 hrs by MTT assay; type: ADME, cell-based
Method in brief: (§1)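 Cells were seeded at 25,000–30,000 per well and pre-incubated for 24 h at 37°C in 5% CO2. Four-fold compound dilutions were added in duplicate and incubated for 72 h. MTT was added for 1–4 h, and formazan was dissolved in 10% aq SDS (pH 5.5) overnight at 37°C. OD was read at 540 nm. IC50 came from dose-response curves, mean ± SD of eight independent experiments.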

[14] = Metal chelating activity of the compound assessed as formation of Mn2+ complex by UV-vis spectrometry; type: physicochemical
[15] = Cytostatic activity against human CEM-DNR cells after 72 hrs by MTT assay; type: functional, cell-based; method in brief: as §1
[16] = test system: BJ; experiment: Selectivity index, ratio of IC50 for human BJ cells to IC50 for human CEM-DNR cells; type: functional
[17] = test system: MRC5; experiment: Cytostatic activity against human MRC5 cells after 72 hrs by MTT assay; type: ADME, cell-based; conditions: MRC5, 72 h; method in brief: as §1
[18] = test system: K562; experiment: Selectivity index, ratio of IC50 for human MRC5 cells to IC50 for human K562 cells; type: functional
[19] = test system: Candida albicans; experiment: Antifungal activity against Candida albicans up to 200 uM after 24 to 48 hrs by broth microdilution method; type: functional, organism-based
[20] = test system: A549; experiment: Selectivity index, ratio of IC50 for human BJ cells to IC50 for human A549 cells; type: functional
[21] = Metal chelating activity of the compound assessed as formation of Cr3+ complex by UV-vis spectrometry; type: physicochemical
[22] = test system: Nucleic Acid; experiment: Binding affinity to DNA (unknown origin) assessed as DNA intercalation by UV-visible spectrophotometry in presence of Cu2+; type: nucleic-acid assay
[23] = test system: BJ; experiment: Selectivity index, ratio of IC50 for human BJ cells to IC50 for human K562-TAX cells; type: functional
[24] = test system: Staphylococcus haemolyticus; experiment: Antimicrobial activity against methicillin-resistant Staphylococcus haemolyticus A1/16568 up to 200 uM after 24 to 48 hrs by broth microdilution method; type: functional, organism-based
[25] = Cytostatic activity against human K562-TAX cells after 72 hrs by MTT assay; type: functional, cell-based; method in brief: as §1
[26] = test system: Candida tropicalis; experiment: Antifungal activity against Candida tropicalis up to 200 uM after 24 to 48 hrs by broth microdilution method; type: functional, organism-based
[27] = test system: BJ; experiment: Selectivity index, ratio of IC50 for human BJ cells to IC50 for human HCT116 cells; type: functional
[28] = test system: A549; experiment: Selectivity index, ratio of IC50 for human MRC5 cells to IC50 for human A549 cells; type: functional
[29] = test system: Nucleic Acid; experiment: Binding affinity to DNA (unknown origin) assessed as DNA intercalation by UV-visible spectrophotometry; type: nucleic-acid assay
[30] = test system: BJ; experiment: Selectivity index, ratio of IC50 for human BJ cells to IC50 for human K562 cells; type: functional
[31] = Metal chelating activity of the compound assessed as formation of Cu2+ complex by UV-vis spectrometry; type: physicochemical
[32] = test system: Enterococcus faecalis; experiment: Antimicrobial activity against Enterococcus faecalis CCM 4224 up to 200 uM after 24 to 48 hrs by broth microdilution method; type: functional, organism-based
[33] = test system: A549; experiment: Cytostatic activity against human A549 cells after 72 hrs by MTT assay; type: functional, cell-based; conditions: A549, 72 h; method in brief: as §1
[34] = Cytostatic activity against human p53-/- HCT116 cells after 72 hrs by MTT assay; type: functional, cell-based; conditions: HCT-116, 72 h; method in brief: as §1
[35] = Cytostatic activity against human HCT116 cells after 72 hrs by MTT assay; type: functional, cell-based; conditions: HCT-116, 72 h; method in brief: as §1
[36] = test system: Nucleic Acid; experiment: Binding affinity to DNA (unknown origin) assessed as DNA intercalation by UV-visible spectrophotometry in presence of Zn2+; type: nucleic-acid assay
[37] = Metal chelating activity of the compound assessed as formation of Fe3+ complex by UV-vis spectrometry; type: physicochemical
[38] = test system: Escherichia coli; experiment: Antimicrobial activity against Escherichia coli CCM 3954 up to 200 uM after 24 to 48 hrs by broth microdilution method; type: functional, organism-based
[39] = test system: Pichia kudriavzevii; experiment: Antifungal activity against Candida crusei up to 200 uM after 24 to 48 hrs by broth microdilution method; type: functional, organism-based
[40] = test system: CEM-DNR; experiment: Selectivity index, ratio of IC50 for human MRC5 cells to IC50 for human CEM-DNR cells; type: functional
[41] = test system: HCT-116; experiment: Selectivity index, ratio of IC50 for human MRC5 cells to IC50 for human p53-/- HCT116 cells; type: functional
[42] = test system: Nucleic Acid; experiment: Binding affinity to DNA (unknown origin) assessed as DNA intercalation by UV-visible spectrophotometry in presence of Co2+; type: nucleic-acid assay
[43] = test system: CCRF-CEM; experiment: Cytostatic activity against human CCRF-CEM cells after 72 hrs by MTT assay; type: functional, cell-based; method in brief: as §1
[44] = test system: K562; experiment: Cytostatic activity against human K562 cells after 72 hrs by MTT assay; type: functional, cell-based; conditions: K562, 72 h; method in brief: as §1
[45] = Metal chelating activity of the compound assessed as formation of Fe2+ complex by UV-vis spectrometry; type: physicochemical
[46] = test system: Staphylococcus aureus; experiment: Antimicrobial activity against methicillin-resistant Staphylococcus aureus MRSA 4591 up to 200 uM after 24 to 48 hrs by broth microdilution method; type: functional, organism-based
[47] = Metal chelating activity of the compound assessed as formation of Mg2+ complex by UV-vis spectrometry; type: physicochemical
[48] = test system: Pseudomonas aeruginosa; experiment: Antimicrobial activity against Pseudomonas aeruginosa CCM 395 up to 200 uM after 24 to 48 hrs by broth microdilution method; type: functional, organism-based
[49] = test system: BJ; experiment: Selectivity index, ratio of IC50 for human BJ cells to IC50 for human CCRF-CEM cells; type: functional; conditions: pooled result: one value given for 2 cell lines, strains, targets or settings
[50] = test system: Staphylococcus aureus; experiment: Antimicrobial activity against Staphylococcus aureus CCM 3953 up to 200 uM after 24 to 48 hrs by broth microdilution method; type: functional, organism-based

SMILES: O=C(N/N=C/c1cc([N+](=O)[O-])ccc1O)c1ccc2c3c(ccc2c1)N1Cc2c(ccc4cc(C(=O)N/N=C/c5cc([N+](=O)[O-])ccc5O)ccc24)N(C3)C1
- Activity [1]: Active
- Activity [2]: Active
- Activity [3]: Active
- Activity [4]: inactive
- Ratio IC50 [5]: 0.9
- Ratio IC50 [6]: 0.9
- Activity [7]: inactive
- Activity [8]: Not Active
- Activity [9]: inactive
- Activity [10]: Active
- Ratio IC50 [11]: 0.9
- Activity [12]: Active
- IC50 [13]: > 100 µM
- Activity [14]: Not Active
- IC50 [15]: > 100 µM
- Ratio IC50 [16]: 0.9
- IC50 [17]: 88.8 µM
- Ratio IC50 [18]: 0.9
- Activity [19]: inactive
- Ratio IC50 [20]: 0.9
- Activity [21]: Not Active
- Activity [22]: Active
- Ratio IC50 [23]: 0.9
- Activity [24]: inactive
- IC50 [25]: > 100 µM
- Activity [26]: inactive
- Ratio IC50 [27]: 0.9
- Ratio IC50 [28]: 0.9
- Activity [29]: inactive
- Ratio IC50 [30]: 0.9
- Activity [31]: Active
- Activity [32]: inactive
- IC50 [33]: > 100 µM
- IC50 [34]: > 100 µM
- IC50 [35]: > 100 µM
- Activity [36]: Active
- Activity [37]: Active
- Activity [38]: inactive
- Activity [39]: inactive
- Ratio IC50 [40]: 0.9
- Ratio IC50 [41]: 0.9
- Activity [42]: Active
- IC50 [43]: > 100 µM
- IC50 [44]: > 100 µM
- Activity [45]: Not Active
- Activity [46]: inactive
- Activity [47]: Not Active
- Activity [48]: inactive
- Ratio IC50 [49]: 0.9
- Activity [50]: inactive

SMILES: COc1cccnc1/C=N/NC(=O)c1ccc2c3c(ccc2c1)N1Cc2c(ccc4cc(C(=O)N/N=C/c5ncccc5OC)ccc24)N(C3)C1
- Activity [1]: Active
- Activity [2]: Active
- Activity [3]: Active
- Activity [4]: inactive
- Ratio IC50 [5]: 34.1
- Ratio IC50 [6]: 1
- Activity [7]: inactive
- Activity [8]: Not Active
- Activity [9]: inactive
- Activity [10]: Active
- Ratio IC50 [11]: 1.2
- Activity [12]: Active
- IC50 [13]: > 100 µM
- Activity [14]: Not Active
- IC50 [15]: 6.71 µM
- Ratio IC50 [16]: 14.9
- IC50 [17]: > 100 µM
- Ratio IC50 [18]: 1.8
- Activity [19]: inactive
- Ratio IC50 [20]: 1
- Activity [21]: Not Active
- Activity [22]: Active
- Ratio IC50 [23]: 34.1
- Activity [24]: inactive
- IC50 [25]: 2.93 µM
- Activity [26]: inactive
- Ratio IC50 [27]: 1.2
- Ratio IC50 [28]: 1
- Activity [29]: inactive
- Ratio IC50 [30]: 1.8
- Activity [31]: Active
- Activity [32]: inactive
- IC50 [33]: > 100 µM
- IC50 [34]: > 100 µM
- IC50 [35]: 85.7 µM
- Activity [36]: Active
- Activity [37]: Active
- Activity [38]: inactive
- Activity [39]: inactive
- Ratio IC50 [40]: 14.9
- Ratio IC50 [41]: 1
- Activity [42]: Active
- IC50 [43]: 36.6 µM
- IC50 [44]: 55.6 µM
- Activity [45]: Not Active
- Activity [46]: inactive
- Activity [47]: Not Active
- Activity [48]: inactive
- Ratio IC50 [49]: 2.7
- Activity [50]: inactive
